Calls of active or inactive are those of the source. The rule behind the calls is not given here.
Columns and labels:
RAW264.7 [1] = test: Cytotoxicity against mouse RAW264.7 cells at 100 uM after 8 hrs by MTT assay; assay type: cell-based; settings: raw264.7, 8 h
[2] = target: T1, Nuclear factor erythroid 2-related factor 2 (Mus musculus) (UniProt Q60795); test: Induction of Nrf2-mediated HO1 mRNA expression in mouse RAW264.7 cells at 100 uM after 2 to 4 hrs by quantitative RT-PCR analysis relative to control; assay type: cell-based
T1 sequence (whole entry): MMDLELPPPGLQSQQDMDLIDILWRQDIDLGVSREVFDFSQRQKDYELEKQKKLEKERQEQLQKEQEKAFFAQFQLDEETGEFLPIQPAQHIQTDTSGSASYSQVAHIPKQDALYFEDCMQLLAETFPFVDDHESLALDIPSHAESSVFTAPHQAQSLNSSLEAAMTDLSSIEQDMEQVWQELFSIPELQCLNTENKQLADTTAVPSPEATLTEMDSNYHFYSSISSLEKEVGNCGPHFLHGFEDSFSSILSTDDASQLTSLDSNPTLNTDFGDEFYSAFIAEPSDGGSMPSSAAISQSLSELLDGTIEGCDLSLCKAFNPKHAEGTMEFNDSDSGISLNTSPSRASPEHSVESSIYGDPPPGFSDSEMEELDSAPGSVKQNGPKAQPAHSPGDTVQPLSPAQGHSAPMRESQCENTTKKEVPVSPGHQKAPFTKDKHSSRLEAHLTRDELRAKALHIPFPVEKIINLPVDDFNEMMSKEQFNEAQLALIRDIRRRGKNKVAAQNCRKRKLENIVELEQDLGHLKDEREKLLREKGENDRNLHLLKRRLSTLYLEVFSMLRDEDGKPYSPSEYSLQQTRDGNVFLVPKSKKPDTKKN

RAW264.7 [3] = test: Antiinflammatory activity in mouse RAW264.7 cells assessed as inhibition of LPS-induced nitric oxide production at 50 to 100 uM after 24 hrs by Griess method; assay type: functional; set-up: scale not given: the % may be the effect or the level left
[4] = target: T1, Nuclear factor erythroid 2-related factor 2 (Mus musculus); test: Induction of Nrf2-mediated HO1 mRNA expression in mouse RAW264.7 cells at 100 uM after 24 hrs by quantitative RT-PCR analysis relative to control; assay type: cell-based
[5] = target: T1, Nuclear factor erythroid 2-related factor 2 (Mus musculus); test: Induction of Nrf2-mediated CAT mRNA expression in mouse RAW264.7 cells at 100 uM after 4 to 20 hrs by quantitative RT-PCR analysis relative to control; assay type: cell-based
[6] = target: T1, Nuclear factor erythroid 2-related factor 2 (Mus musculus); test: Induction of Nrf2-mediated NQO1 mRNA expression in mouse RAW264.7 cells at 100 uM after 24 hrs by quantitative RT-PCR analysis relative to control; assay type: cell-based
Outline: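 RAW 264.7 cells (DMEM, 10% FBS, 37°C, 5% CO2) exposed to 100 μM compound for a series of time points without stated LPS activation. Total RNA isolated, converted to cDNA, and NQO1 quantified by TaqMan real-time RT-PCR using mouse-specific assays. Fold change versus control derived by the ΔΔCt relative quantification method (40 cycles, 95/60 °C).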

[7] = target: T1, Nuclear factor erythroid 2-related factor 2 (Mus musculus); test: Induction of Nrf2 in mouse RAW264.7 cells assessed as […] in CAT mRNA expression at 100 uM after 24 hrs by quantitative RT-PCR analysis relative to control; assay type: cell-based
[8] = target: T1, Nuclear factor erythroid 2-related factor 2 (Mus musculus); test: Induction of Nrf2-mediated NQO1 mRNA expression in mouse RAW264.7 cells at 100 uM after 2 to 4 hrs by quantitative RT-PCR analysis relative to control; assay type: cell-based
RAW264.7 [9] = test: Antioxidant activity in LPS-stimulated mouse RAW264.7 cells assessed as induction of HO-1 mRNA expression at 100 uM after 4 hrs by RT-PCR analysis; assay type: functional, cell-based

Activity [2]	Activity [4]	Activity [5]	Activity [6]	Activity [7]	Activity [8]	SMILES	Activity (RAW264.7 [1])	Activity (RAW264.7 [3]) [%]	Activity (RAW264.7 [9])
–	–	–	–	–	–	CC1(C)[C@@H](O)CC[C@]2(C)[C@H]3C(=O)C=C4[C@@H]5C[C@@](C)(C(=O)O)CC[C@]5(C)CC[C@@]4(C)[C@]3(C)CC[C@@H]12 [ENOXOLONE]	Toxic	–	–
Active	inactive	Active	inactive	inactive	Active	CC1(C)CC[C@]2(C(=O)O)CC[C@]3(C)C(=CC[C@@H]4[C@@]5(C)CC[C@H](O)C(C)(C)[C@@H]5CC[C@]43C)[C@@H]2C1 [OLEANOLIC_ACID]	Non-toxic	85	Active
–	–	–	–	–	–	C[C@H]1[C@H](C)CC[C@]2(C(=O)O)CC[C@]3(C)C(=CC[C@@H]4[C@@]5(C)CC[C@H](O)C(C)(C)[C@@H]5CC[C@]43C)[C@H]12 [URSOLIC ACID]	Toxic	–	–
